This is an account of results in ChEMBL document CHEMBL3232906, “2-Amino-3-(phenylsulfanyl)norbornane-2-carboxylate: an appealing scaffold for the design of Rac1-Tiam1 protein-protein interaction inhibitors” (J Med Chem, 2014).

pIC50: −log10 of the molar value. Calls of active or inactive are those of the source. No cut-off for these calls is given here.

The species entered for experiment [1] is Homo sapiens. Briefly: Antimigratory activity against human smooth muscle cells assessed as inhibition of PDGF-BB-induced cell motility at 10 uM measured for 16 hrs by video microscopic analysis. The experiment is classed as functional, cell-based. The procedure, abridged:
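SMCs seeded at 2 × 10^4 per well of 24-well tray in DMEM + 10% FCS, moved to 0.4% FCS for 48 h. Compound added at 10 μM final together with PDGF-BB 20 ng/mL. Time-lapse video microscopy at 37 °C for 16 h; cells manually tracked and distance covered measured for 10 cells per condition from three independent experiments, mean ± SD.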

The target of experiment [2] is T1, Ras-related C3 botulinum toxin substrate 1/T-lymphoma invasion and metastasis-inducing protein 1 (Homo sapiens, UniProt P63000+Q13009). Briefly: Inhibition of Rac1-Tiam1 interaction in human smooth muscle cells assessed as reduction of PDGF-BB stimulated GTP bound Rac1 level preincubated for 4 hrs followed by PDGF-BB stimulation measured after 2 mins by G-LISA assay. The experiment is classed as cell-based. The procedure, abridged: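 SMCs serum-starved (0.4% FCS, 48 h) after seeding at 2 × 10^5/35 mm dish, treated 4 h with compound at 1, 2.5, 5 and 10 μM final, then stimulated with PDGF-BB 20 ng/mL for 2 min. Rac1–GTP in lysates read by G-LISA (Rac1-RBD plate, primary antibody plus HRP secondary). IC50 from concentration–response; triplicates, mean ± SD.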

For experiment [3], the target named is Transforming protein RhoA (Homo sapiens) (UniProt P61586). As to the kind of experiment: Activation of RhoA in human smooth muscle cells assessed as PDGF-BB stimulated GTP bound protein level at 10 uM preincubated for 4 hrs followed by PDGF-BB stimulation measured after 2 mins by G-LISA assay. The format is cell-based. The method, boiled down:
(§1)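 Cultured human aortic SMCs seeded at 2 × 10^5/35 mm dish in DMEM + 10% FCS, switched after 24 h to 0.4% FCS for 48 h. Compounds (DMSO stocks) added at 10 μM final for 4 h, then PDGF-BB 20 ng/mL for 2 min. Lysates analysed by G-LISA (RBD-coated plate, antibody/HRP detection) for Rac1–GTP or RhoA–GTP. Mean ± SD of triplicates.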

The target of experiment [4] is T1, Ras-related C3 botulinum toxin substrate 1/T-lymphoma invasion and metastasis-inducing protein 1. Briefly: Inhibition of Rac1-Tiam1 interaction in human smooth muscle cells assessed as reduction of PDGF-BB stimulated GTP bound Rac1 level at 10 uM preincubated for 4 hrs followed by PDGF-BB stimulation measured after 2 mins by G-LISA assay relative to control. The format is cell-based. The procedure, abridged:
as §1

Transforming protein RhoA (Homo sapiens), sequence (P61586 whole entry): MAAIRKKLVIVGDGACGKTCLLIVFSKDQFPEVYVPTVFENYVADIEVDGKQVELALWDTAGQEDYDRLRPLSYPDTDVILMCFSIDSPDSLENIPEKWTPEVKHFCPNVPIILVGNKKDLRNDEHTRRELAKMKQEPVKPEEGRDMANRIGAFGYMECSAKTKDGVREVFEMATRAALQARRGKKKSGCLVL

For the molecule `CCOC(=O)[C@]1(N)[C@@H]2C[C@@H](C[C@H]2c2cccc(Nc3ccc(N)cc3)c2)[C@@H]1Sc1ccccc1` (relative stereo), in experiment [1], the inhibition entry is “Active”. The pIC50 in experiment [2] was 5.60. In addition, the inhibition entry in experiment [2] is “Dose-dependent effect”; in experiment [4], 75%. The outcome in experiment [3] was Active.
Turning to `CCOC(=O)[C@@]1(N)[C@@H]2C[C@@H](C[C@H]2c2cccc(Nc3ccc(N)cc3)c2)[C@@H]1Sc1ccccc1` (relative stereo), the outcome in experiment [3] was Active. Also, the inhibition result in experiment [4] is “Active”.
`CCOC(=O)[C@@]1(N)[C@@H]2C[C@@H]([C@@H](c3cccc(Nc4ccc(N)cc4)c3)C2)[C@@H]1Sc1ccccc1` (relative stereo): the outcome in experiment [3] was Active. In addition, the inhibition entry in experiment [4] is “Active”.
In the case of `CCOC(=O)[C@]1(N)[C@@H]2C[C@@H](C[C@H]2c2cccc(Nc3ccc(N)cc3)c2)[C@H]1Sc1ccccc1` (relative stereo), the result in experiment [3] was Active. For the same molecule, the inhibition entry in experiment [4] is “Active”.
As for `CCOC(=O)[C@]1(N)[C@@H]2C[C@@H]([C@@H](c3cccc(Nc4ccc(N)cc4)c3)C2)[C@@H]1Sc1ccccc1` (relative stereo), in experiment [3], the result was Active. Moreover, in experiment [4], the inhibition entry is “Active”.
For `CCOC(=O)[C@]1(N)[C@@H]2C[C@@H]([C@@H](c3cccc(Nc4ccc(N)cc4)c3)C2)[C@H]1Sc1ccccc1` (relative stereo), the outcome in experiment [3] was Active. Also, the inhibition result in experiment [4] was “Active”.

One may read the inhibition as how much of the control response was suppressed. What is called pIC50 is the IC50 on a negative log10 scale, so that one unit is a factor of ten.
